Calls of active or inactive are those of the source. The rule behind the calls is not given here.

These results are taken from ChEMBL document CHEMBL2331394, “Neuroprotective effects of mercaptoethylleonurine and mercaptoethylguanidine analogs on hydrogen peroxide-induced apoptosis in human neuronal SH-SY5Y cells” (Bioorg Med Chem Lett, 2013).

The nature of data set [1]: Neuroprotective activity in human SH-SY5Y cells assessed as reduction of H2O2-induced apoptosis at 5 uM after 24 hrs by MTT assay relative to control. The class given is functional, cell-based. The arrangement: scale not given: the % may be the effect or the level left.
Data set [2] can be described thus: Neuroprotective activity in human SH-SY5Y cells assessed as reduction of H2O2-induced apoptosis at 25 uM after 24 hrs by MTT assay relative to control. Format: functional, cell-based. The arrangement: scale not given: the % may be the effect or the level left.
Data set [3] is described as follows: Neuroprotective activity in human SH-SY5Y cells assessed as reduction of H2O2-induced apoptosis at 50 uM after 24 hrs by MTT assay relative to control. The arrangement: scale not given: the % may be the effect or the level left. The class given is functional, cell-based.
Data set [4] can be described thus: Cytotoxicity against human SH-SY5Y cells at 5 to 100 uM by MTT assay. Format: cell-based.
Data set [5] is described as follows: Neuroprotective activity in human SH-SY5Y cells assessed as reduction of H2O2-induced apoptosis at 5 mM after 24 hrs by MTT assay relative to N-acetyl-cysteine. The class given is functional, cell-based. The arrangement: scale not given: the % may be the effect or the level left.
The test system of data set [6] is SH-SY5Y. The experiment in a line: Inhibition of H2O2-induced ERK phosphorylation in human SH-SY5Y cells at 50 uM incubated for 4 hrs prior to H2O2 induction measured after 12 hrs by Western blotting analysis. Format: cell-based. The method, boiled down: (§1)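 SH-SY5Y cells pretreated 4 h with 50 µM test agent, then stimulated with 100 µM H2O2 for the indicated periods before harvest. Phosphorylated Akt, JNK, ERK and p38 detected by Western blot, normalised to the corresponding total protein as loading control.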

Data set [7] addresses MAP kinase p38 (Homo sapiens) (UniProt O15264+Q15759+Q16539+P53778). The experiment in a line: Inhibition of H2O2-induced p38 phosphorylation in human SH-SY5Y cells at 50 uM incubated for 4 hrs prior to H2O2 induction measured after 12 hrs by Western blotting analysis. The class given is cell-based. In short, it runs like this: as §1
The target in data set [8] is c-Jun N-terminal kinase, JNK (Homo sapiens) (UniProt P45983+P53779+P45984). Briefly: Inhibition of H2O2-induced JNK phosphorylation in human SH-SY5Y cells at 50 uM incubated for 4 hrs prior to H2O2 induction measured after 12 hrs by Western blotting analysis. The class given is cell-based. The method, boiled down:
as §1

Data set [9] concerns SH-SY5Y. Briefly: Inhibition of H2O2-induced AKT phosphorylation in human SH-SY5Y cells at 50 uM incubated for 4 hrs prior to H2O2 induction measured after 12 hrs by Western blotting analysis. Format: cell-based. The method, boiled down:
as §1

Data set [10] in a line: Neuroprotective activity in H2O2-stimulated human SH-SY5Y cells assessed as upregulation of Bax expression incubated for 4 hrs prior to H2O2 challenge measured after 12 hrs by Western blotting analysis. The class given is functional, cell-based. The conditions noted are these: in the assay text read “downregulation of Bax expression” for “upregulation of Bax expression”. In short, it runs like this:
(§2)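 SH-SY5Y cells pretreated 4 h with test agent (5, 25, 50 µM) or NAC (5 mM), then exposed to 100 µM H2O2 for 12 h. Bcl-2 and Bax quantified by Western blot densitometry against GAPDH. Mean ± SEM of at least three independent experiments, each in duplicate.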

Data set [11] can be described thus: Neuroprotective activity in H2O2-stimulated human SH-SY5Y cells assessed as downregulation of Bcl2 expression incubated for 4 hrs prior to H2O2 challenge measured after 12 hrs by Western blotting analysis. The class given is functional, cell-based. Particulars: in the assay text read “upregulation of Bcl2 expression” for “downregulation of Bcl2 expression”. In short, it runs like this: as §2

A short description of data set [12]: Neuroprotective activity in H2O2-stimulated human SH-SY5Y cells assessed as upregulation of Bax expression at 5 mM incubated for 4 hrs prior to H2O2 challenge measured after 12 hrs by Western blotting analysis. Format: functional, cell-based. The conditions noted are these: in the assay text read “downregulation of Bax expression” for “upregulation of Bax expression”. The method, boiled down: as §2

A short description of data set [13]: Neuroprotective activity in H2O2-stimulated human SH-SY5Y cells assessed as downregulation of Bcl2 expression at 5 mM incubated for 4 hrs prior to H2O2 challenge measured after 12 hrs by Western blotting analysis. The class given is functional, cell-based. Particulars: in the assay text read “upregulation of Bcl2 expression” for “downregulation of Bcl2 expression”. In short, it runs like this:
as §2

For the compound `N=C(NCCS)NCCCCCO`, the Activity is 60% in [1]; 80.6% in data set [2]; 82.8% in data set [3]; “Non-toxic” in [4]; 76.4% in data set [5].
Regarding `COc1cc(C(=O)OCCCCCCNC(=N)NCCS)cc(OC)c1O`, the Activity was 78.5% in data set [1]; 80.6% in [2]; 73.8% in data set [3]; “Non-toxic” in [4]; 88.8% in [5].
Take `N=C(NCCS)NCCCN`: the inhibition result (in the data set on SH-SY5Y [6]; in [7]) was “inactive” in each case. Besides, the inhibition result (in [8]; with SH-SY5Y [9]) was “Active” each time. Also, the Activity result in data set [10] was “Dose-dependent effect”; in [11], “Dose-dependent effect”; in [1], 77.3%; in data set [2], 84.3%; in data set [3], 96.5%; in data set [4], “Non-toxic”. Also, the Activity in [5] was 82.4%.
As for `COc1cc(OC)cc(C(=O)OCCCCNC(=N)NCCS)c1`, the Activity in data set [1] is 62.1%; in data set [2], 63.5%; in data set [3], 66.1%; in [4], “Non-toxic”; in data set [5] it was 88.8%.
On to `CC(O)CNC(=N)NCCS` (configuration not stated), for which the Activity in data set [1] is 77.1%; in data set [2], 67.3%; in data set [3] it was 65.5%; in data set [4], “Non-toxic”; in data set [5], 88.8%.
On the same counts, the results for `N=C(NCCS)NC1CCC(O)CC1` (configuration not stated) are 31.6%, 38.6%, 30.4%, “Non-toxic” and 82.4%.
The matching figures for `COc1cc(C(=O)OCCCCNC(=N)NCCS)cc(OC)c1O`: 60.7%, 66.4%, 60.4%, “Non-toxic” and 88.8%.
Turning to `CC(CO)NC(=N)NCCS` (configuration not stated), the Activity in [1] is 59.9%; in data set [2], 67.2%; in data set [3], 80%; in [4], “Non-toxic”; in [5], 88.8%.
For the compound `COc1cc(C(=O)OCCCCCNC(=N)NCCS)cc(OC)c1O`, the Activity was 53.9% in data set [1]; 59.9% in data set [2]; 65.9% in data set [3]; “Non-toxic” in [4]; 76.4% in data set [5].
`N=C(NCCS)NCCCO`: the Activity in [1] is 67.2%; in data set [2], 81%; in [3], 82.1%; in [4], “Non-toxic”; in data set [5] it was 76.4%.
Take `CC(=O)N[C@@H](CS)C(=O)O`: the result in data set [12] and in [13] was Active.
As to `N=C(NCCO)NCCS`, the Activity was 56.4% in data set [1]; 59.6% in data set [2]; 65.1% in data set [3]; “Non-toxic” in data set [4]; 76.4% in data set [5].
On the same counts, the results for `COc1cc(C(=O)OC2CCC(NC(=N)NCCS)CC2)cc(OC)c1O` (configuration not stated) are 76.4%, 67.2%, 65.9%, “Non-toxic” and 88.8%.
On to `N=C(NCCS)NCCCCO`, for which the Activity in [1] is 68%; in data set [2], 63.5%; in data set [3], 70.2%; in data set [4], “Non-toxic”; in data set [5] it was 82.4%.
On to `COc1ccc(C(=O)OCCCCNC(=N)NCCS)cc1`, for which the Activity is 42.4% in [1]; 37.5% in data set [2]; 48.6% in data set [3]; “Non-toxic” in data set [4]; 82.4% in [5].
`COc1cc(C(=O)OCCCCNC(=N)N)cc(OC)c1O`: the Activity in data set [1] came to 76.7%; in data set [2], 38.5%; in data set [3], 46%; in data set [5] it was 82.4%.
Turning to `COc1cc(C(=O)OCCCNC(=N)NCCS)cc(OC)c1O`, the Activity is 78.8% in data set [1]; 83.3% in data set [2]; 93.3% in data set [3]; “Non-toxic” in data set [4]; 76.4% in [5].
For the compound `COc1cc(C(=O)OCCCCNC(=N)NCCS)cc(OC)c1OC`, the Activity in data set [1] is 32.5%; in data set [2], 49.4%; in [3], 49.1%; in data set [4], “Non-toxic”; in data set [5], 82.4%.
On to `CCC(O)CNC(=N)NCCS` (configuration not stated), for which the Activity in [1] was 75.8%; in [2] it was 77.1%; in data set [3] it was 71.1%; in [4], “Non-toxic”; in [5] it was 88.8%.
On the same counts, the results for `N=C(NCCS)NCCCCCCO` are 72.4%, 55.5%, 52.9%, “Non-toxic” and 82.4%.
Turning to `N=C(NCCN)NCCS`, the Activity is 66.3% in data set [1]; 75.4% in data set [2]; 79.2% in data set [3]; “Non-toxic” in [4]; 76.4% in data set [5].
